Experimental data published in publication PMC2939154 (Nature, 2010).
Entries after “also recorded” stand apart in the source; their conditions may differ. Ends that are not written are not given here.

T1: NRMT (Homo sapiens, UniProt Q9BV86)
T1 sequence (Q9BV86 1-223): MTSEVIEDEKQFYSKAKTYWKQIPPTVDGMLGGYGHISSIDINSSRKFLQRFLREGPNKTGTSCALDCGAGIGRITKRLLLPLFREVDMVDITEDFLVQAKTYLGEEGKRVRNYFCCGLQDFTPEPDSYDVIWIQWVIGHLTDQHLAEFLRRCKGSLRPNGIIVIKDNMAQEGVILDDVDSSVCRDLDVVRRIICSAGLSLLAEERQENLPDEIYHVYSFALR


Tests used:
[1] = molecular target: N-terminal RCC1 methyltransferase (NRMT) (not stated (human or mouse cDNA cloned)) (UniProt Q9BV86); assay: ITC
[2] = molecular target: T1, NRMT; assay: isothermal titration calorimetry; format: binding; conditions: ITC, 25OC, methyltransferase buffer pH 8.0
Outline: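 Isothermal titration calorimetry of NRMT binding to peptide ligands: the wild-type RCC1 N-terminal peptide and a mutant peptide with Gln in place of Lys4. This tests whether Lys4 is needed for substrate binding. The readout is binding affinity.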

[3] = test system: N-terminally methylated proteins; conditions: mouse spleen and cardiac lysates, anti-me3-SPK immunoprecipitation
[4] = test system: SPK-RCC1; format: biochemical, human; conditions: in vitro methylation of SPK-RCC1
[5] = molecular target: T1, NRMT; assay: in vitro methylation assay of protein substrates by NRMT, immunoblot; format: biochemical; conditions: 50mM Tris, 50mM K Acetate, pH 8.0, 100 µM SAM, 1 h at 30°C
[6] = test system: RCC1 methylation in 293LT cells; assay: NRMT lentiviral knockdown and rescue in 293LT cells, immunoblot; format: cell-based; conditions: murine NRMT, not targeted by human shRNA

in vitro methylation (enzyme FLAG-NRMT or His6-NRMT; substrate protein) [5]	Molecule	N-terminal methylation identified by MS [3]	further results
	wild-type 12-residue RCC1 N-terminal peptide		Kd [1]: 70 µM; dH [1]: -9.8 kcal/mol
	H-SPKRIAKRRSPP		ΔH (exothermic binding) [2]: -9.8 kcal/mol
	myosin light chain 3: mouse protein identified in anti-me3-SPK immunoprecipitates	N-terminally methylated	
	NRMT(Lys169): NRMT mutant at Asn169 (protein) TSEVIEDEKQFYSKAKTYWKQIPPTVDGMLGGYGHISSIDINSSRKFLQRFLREGPNKTGTSCALDCGAGIGRITKRLLLPLFREVDMVDITEDFLVQAKTYLGEEGKRVRNYFCCGLQDFTPEPDSYDVIWIQWVIGHLTDQHLAEFLRRCKGSLRPNGIIVIKDKMAQEGVILDDVDSSVCRDLDVVRRIICSAGLSLLAEERQENLPDEIYHVYSFALR		methylation activity of NRMT mutant [4]: no activity
	RCC1: regulator of chromosome condensation 1, Ran guanine nucleotide-exchange factor (protein, UniProt P18754 2-421, looked up) Regulator of chromosome …: SPKRIAKRRSPPADAIPKSKKVKVSHRSHSTEPGLVLTLGQGDVGQLGLGENVMERKKPALVSIPEDVVQAEAGGMHTVCLSKSGQVYSFGCNDEGALGRDTSVEGSEMVPGKVELQEKVVQVSAGDSHTAALTDDGRVFLWGSFRDNNGVIGLLEPMKKSMVPVQVQLDVPVVKVASGNDHLVMLTADGDLYTLGCGEQGQLGRVPELFANRGGRQGLERLLVPKCVMLKSRGSRGHVRFQDAFCGAYFTFAISHEGHVYGFGLSNYHQLGTPGTESCFIPQNLTSFKNSTKSWVGFSGGQHHTVCMDSEGKAYSLGRAEYGRLGLGEGAEEKSIPTLISRLPAVSSVACGASVGYAVTKDGRVFAWGMGTNYQLGTGQDEDAWSPVEMMGKQLENRVVLSVSSGGQHTVLLVKDKEQS	N-terminally methylated	
dimethylates	PPK-RCC1-His6: RCC1 possessing a Pro2 residue, His6 tagged (protein, UniProt P18754 2-421, looked up, variant S2P, His6 tag) Regulator of chromosome …: PPKRIAKRRSPPADAIPKSKKVKVSHRSHSTEPGLVLTLGQGDVGQLGLGENVMERKKPALVSIPEDVVQAEAGGMHTVCLSKSGQVYSFGCNDEGALGRDTSVEGSEMVPGKVELQEKVVQVSAGDSHTAALTDDGRVFLWGSFRDNNGVIGLLEPMKKSMVPVQVQLDVPVVKVASGNDHLVMLTADGDLYTLGCGEQGQLGRVPELFANRGGRQGLERLLVPKCVMLKSRGSRGHVRFQDAFCGAYFTFAISHEGHVYGFGLSNYHQLGTPGTESCFIPQNLTSFKNSTKSWVGFSGGQHHTVCMDSEGKAYSLGRAEYGRLGLGEGAEEKSIPTLISRLPAVSSVACGASVGYAVTKDGRVFAWGMGTNYQLGTGQDEDAWSPVEMMGKQLENRVVLSVSSGGQHTVLLVKDKEQS		
	murine NRMT-FLAG: murine NRMT-FLAG, not targeted by the human shRNA (protein, UniProt Q8R2U4 1-223, looked up, FLAG tag) N-terminal Xaa-Pro-Lys …: MTSEVIEDEKQFYSKAKTYWKQIPPTVDGMLGGYGHISNIDLNSSRKFLQRFLREGPNKTGTSCALDCGAGIGRITKRLLLPLFRVVDMVDVTEDFLAKAKTYLGEEGKRVRNYFCCGLQDFSPEPGSYDVIWIQWVIGHLTDQHLAEFLRRCKRGLRPNGIIVIKDNMAQEGVILDDVDSSVCRDLEVVRRIIRTAGLSLLAEERQENLPDEIYHVYSFALR		RCC1 methylation levels, rescue in NRMT knockdown cells [6]: rescues RCC1 methylation levels; also recorded: RCC1 methylation was rescued
methylates RCC1-His6	FLAG-NRMT: N-terminally FLAG-tagged NRMT (protein, UniProt Q9BV86 1-223, looked up, N-terminal FLAG tag) N-terminal Xaa-Pro-Lys …: MTSEVIEDEKQFYSKAKTYWKQIPPTVDGMLGGYGHISSIDINSSRKFLQRFLREGPNKTGTSCALDCGAGIGRITKRLLLPLFREVDMVDITEDFLVQAKTYLGEEGKRVRNYFCCGLQDFTPEPDSYDVIWIQWVIGHLTDQHLAEFLRRCKGSLRPNGIIVIKDNMAQEGVILDDVDSSVCRDLDVVRRIICSAGLSLLAEERQENLPDEIYHVYSFALR		
di-and trimethylates	RCC1-His6: recombinant RCC1 with C-terminal His6 tag (protein, left off: His6, C-terminal, state not stated) MSPKRIAKRRSPPADAIPKSKKVKVSHRSHSTEPGLVLTLGQGDVGQLGLGENVMERKKPALVSIPEDVVQAEAGGMHTVCLSKSGQVYSFGCNDEGALGRDTSVEGSEMVPGKVELQEKVVQVSAGDSHTAALTDDGRVFLWGSFRDNNGVIGLLEPMKKSMVPVQVQLDVPVVKVASGNDHLVMLTADGDLYTLGCGEQGQLGRVPELFANRGGRQGLERLLVPKCVMLKSRGSRGHVRFQDAFCGAYFTFAISHEGHVYGFGLSNYHQLGTPGTESCFIPQNLTSFKNSTKSWVGFSGGQHHTVCMDSEGKAYSLGRAEYGRLGLGEGAEEKSIPTLISRLPAVSSVACGASVGYAVTKDGRVFAWGMGTNYQLGTGQDEDAWSPVEMMGKQLENRVVLSVSSGGQHTVLLVKDKEQS		
	kelch-like protein 31: mouse protein identified in anti-me3-SPK immunoprecipitates (protein, UniProt Q8BWA5 2-634, looked up) Kelch-like protein 31: APKKKTIKKNKAEINEMTIIVEDSPLSKLNALNGLLEGSNSLSCVSSELTDTSYGPNLLEGLSKMRQESFLCDLVIGTKTKSFDVHKSVMASCSEYFYNILKNDPSTKRVDLNDIAPLGLATVIAYAYTGKLTLSLYTIGSIISAAVYLQIHTLVKMCSDFLIREISVENCMYVVNIAETYSLKNAKATAQKFIRDNFIEFAESEQFMKLTFEQINELLVDDDLQLPSELVAFQIAMKWLEFDQKRVKHAADLLSNIRFGTISAQDLVNYVQTVPRMMQDADCHKLLVDAMNYHLLPYHQNTLQSRRTRIRGGCRVLITVGGRPGLTEKSLSRDILYRDPENGWSKLTEMPAKSFNQCVAVMDGFLYVAGGEDQNDARNQAKHAVSNFCRYDPRFNTWIHLGSMNQKRTHFSLSVFNGLLYAVGGRNSEGSLASLECYVPSTNQWQPKAPLEVARCCHASAVADGRVIVTGGYIGSAYSRSVCAYDPALDAWQELPQLSTPRGWHCAVALGDRLYVMGGSQLGPRGERVDVLTVESFSPAARQWSFVAPLPVGVSTAGVSALHGRAYLLGGWNEGDKKYKKCIQCFNPELNEWTEDDELPEATVGVSCCTLAMPNSVSRESRASSVSSVPVSI	N-terminally methylated	
	myosin light chain 2: mouse protein identified in anti-me3-SPK immunoprecipitates (protein, UniProt P51667 2-166, looked up) Myosin regulatory light chain …: APKKAKKRIEGGSSNVFSMFEQTQIQEFKEAFTIMDQNRDGFIDKNDLRDTFAALGRVNVKNEEIDEMIKEAPGPINFTVFLTMFGEKLKGADPEETILNAFKVFDPEGKGSLKADYVREMLTTQAERFSKEEIDQMFAAFPPDVTGNLDYKNLVHIITHGEEKD	N-terminally methylated	

Molecule	in vitro methylation (enzyme FLAG-NRMT or His6-NRMT; substrate protein) [5]	N-terminal methylation identified by MS [3]	further results
RB: tumor suppressor protein RB; endogenous, or N-terminus fused to GFP (Fig. 3g) (protein, UniProt P06400 2-928, looked up) Retinoblastoma-associated …: PPKTPRKTAATAAAAAAEPPAPPPPPPPEEDPEQDSGPEDLPLVRLEFEETEEPDFTALCQKLKIPDHVRERAWLTWEKVSSVDGVLGGYIQKKKELWGICIFIAAVDLDEMSFTFTELQKNIEISVHKFFNLLKEIDTSTKVDNAMSRLLKKYDVLFALFSKLERTCELIYLTQPSSSISTEINSALVLKVSWITFLLAKGEVLQMEDDLVISFQLMLCVLDYFIKLSPPMLLKEPYKTAVIPINGSPRTPRRGQNRSARIAKQLENDTRIIEVLCKEHECNIDEVKNVYFKNFIPFMNSLGLVTSNGLPEVENLSKRYEEIYLKNKDLDARLFLDHDKTLQTDSIDSFETQRTPRKSNLDEEVNVIPPHTPVRTVMNTIQQLMMILNSASDQPSENLISYFNNCTVNPKESILKRVKDIGYIFKEKFAKAVGQGCVEIGSQRYKLGVRLYYRVMESMLKSEEERLSIQNFSKLLNDNIFHMSLLACALEVVMATYSRSTSQNLDSGTDLSFPWILNVLNLKAFDFYKVIESFIKAEGNLTREMIKHLERCEHRIMESLAWLSDSPLFDLIKQSKDREGPTDHLESACPLNLPLQNNHTAADMYLSPVRSPKKKGSTTRVNSTANAETQATSAFQTQKPLKSTSLSLFYKKVYRLAYLRLNTLCERLLSEHPELEHIIWTLFQHTLQNEYELMRDRHLDQIMMCSMYGICKVKNIDLKFKIIVTAYKDLPHAVQETFKRVLIKEEEYDSIIVFYNSVFMQRLKTNILQYASTRPPTLSPIPHIPRSPYKFPSSPLRIPGGNIYISPLKSPYKISEGLPTPTKMTPRSRILVSIGESFGTSEKFQKINQMVCNSDRVLKRSAEGSNPPKPLKKLRFDIEGSDEADGSKHLPGESKFQQKLAEMTSTRTRMQKQKMNDSMDTSNKEEK	can methylate in vitro; also recorded: able to methylate		
